Measurements: ChEMBL document CHEMBL1140469, “Novel, potent THC/anandamide (hybrid) analogs” (Bioorg Med Chem, 2007)
pKi: −log10 of the molar value.

Tests used:
Mus musculus [1] = assay: Hypothermic activity in iv dosed mouse assessed as change in rectal temperature after 4 mins; assay type: functional
Method in brief: (§1)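 A separate group of mice had rectal temperature taken by thermistor probe inserted 25 mm, before and 4 min after iv dosing in ethanol:emulphor:saline 1:1:18. Change is the pre minus post difference. ED50 from regression against log dose, in µmol/kg; otherwise maximal change given with its dose. Maximum dose 30 mg/kg.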

Mus musculus [2] = assay: Induction of ring immobility in iv dosed mouse; assay type: functional
Method in brief: (§2)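 Right after the temperature reading, iv-dosed mice (ethanol:emulphor:saline 1:1:18) were placed on a 5.5-cm ring set 16 cm high. Time spent motionless over 5 min was recorded. ED50 from regression against log dose, in µmol/kg; otherwise maximal effect given with its dose. Maximum dose 30 mg/kg.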

Cannabinoid receptor 1 = Cannabinoid receptor 1 (Homo sapiens, UniProt P21554); assay: Displacement of [3H]CP-55940 from human CB1 receptor expressed in HEK293 cells; assay type: cell-based
Method in brief: (§3)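 Membranes (50 µg) from HEK-293 cells stably expressing human CB1 (DMEM, 10% FBS) or CHO cells stably expressing human CB2 (DMEM, 10% FCS). Incubated with 0.5 nM [3H]CP55,940 and test compound (1 nM–10 µM) in buffer with BSA 5 mg/mL, 1 h at 30 °C. Filtration, scintillation counting. Ki from displacement data; three experiments in triplicate.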

Cannabinoid receptor 2 = Cannabinoid receptor 2 (Homo sapiens, UniProt P34972); assay: Displacement of [3H]CP-55940 from human CB2 receptor expressed in CHO cells; assay type: cell-based; method in brief: as §3
Mus musculus [3] = assay: Suppression of spontaneous activity in iv dosed mouse; assay type: functional
Method in brief: (§4)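 Mice dosed iv in ethanol:emulphor:saline 1:1:18. After the 4-min tail-flick retest, each mouse spent 10 min in a photocell cage where beam interruptions were counted. Activity expressed as % of vehicle group, 6 mice/dose. ED50 from regression against log dose, in µmol/kg. Maximum dose 30 mg/kg.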

Mus musculus [4] = assay: Antinociceptive activity in iv dosed mouse by tail filck test; assay type: functional
Method in brief: (§5)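 Mouse tail flick to radiant heat from bright light, 10-s cutoff. Baseline latency taken, then iv tail-vein dosing in ethanol:emulphor:saline 1:1:18, 0.1 mL/10 g. Retested 4 min later. Result expressed as %MPE, 6 mice/dose. ED50 from least-squares linear regression against log dose, in µmol/kg. Doses above 30 mg/kg not given.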

Mus musculus [5] = assay: Induction of ring immobility in mouse at 30 mg/kg, iv; assay type: functional; method in brief: as §2
Mus musculus [6] = assay: Hypothermic activity in mouse assessed as change in rectal temperature at 30 mg/kg, iv after 4 mins; assay type: functional; method in brief: as §1
Mus musculus [7] = assay: Antinociceptive activity in mouse at 30 mg/kg, iv by tail filck test; assay type: functional; method in brief: as §5
Mus musculus [8] = assay: Suppression of spontaneous activity in mouse at 30 mg/kg, iv; assay type: functional; method in brief: as §4

Sequence of Cannabinoid receptor 2 (P34972 whole entry): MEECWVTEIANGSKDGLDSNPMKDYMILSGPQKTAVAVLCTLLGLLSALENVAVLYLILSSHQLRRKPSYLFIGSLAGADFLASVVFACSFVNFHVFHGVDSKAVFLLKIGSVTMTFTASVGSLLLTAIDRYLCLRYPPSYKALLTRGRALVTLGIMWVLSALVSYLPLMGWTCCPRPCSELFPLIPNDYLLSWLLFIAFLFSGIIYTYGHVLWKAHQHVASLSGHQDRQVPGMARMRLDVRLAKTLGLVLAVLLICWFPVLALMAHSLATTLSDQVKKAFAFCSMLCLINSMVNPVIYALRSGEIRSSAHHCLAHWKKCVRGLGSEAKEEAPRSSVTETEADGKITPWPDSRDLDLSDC
Sequence of Cannabinoid receptor 1 (P21554 whole entry): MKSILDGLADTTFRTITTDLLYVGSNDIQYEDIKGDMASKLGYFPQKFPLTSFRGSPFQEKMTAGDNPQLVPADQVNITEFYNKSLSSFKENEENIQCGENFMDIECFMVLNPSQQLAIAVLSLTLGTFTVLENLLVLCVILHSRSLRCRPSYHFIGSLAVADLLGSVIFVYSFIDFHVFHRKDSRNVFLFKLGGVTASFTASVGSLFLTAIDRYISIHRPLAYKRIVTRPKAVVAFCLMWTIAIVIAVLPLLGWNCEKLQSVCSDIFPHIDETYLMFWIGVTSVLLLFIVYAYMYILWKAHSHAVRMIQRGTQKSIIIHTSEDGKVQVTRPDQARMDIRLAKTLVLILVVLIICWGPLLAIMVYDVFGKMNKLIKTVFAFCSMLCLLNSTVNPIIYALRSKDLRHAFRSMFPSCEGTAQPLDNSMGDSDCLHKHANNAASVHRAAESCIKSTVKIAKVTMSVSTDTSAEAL

C[C@H](CO)NC(=O)CCC/C=C\C/C=C\CCOc1cccc(C(C)(C)CCCCN=[N+]=[N-])c1
ED50 (Mus musculus [1]): 1.95 µmol/kg | ED50 (Mus musculus [2]): 0.3 µmol/kg | pKi (Cannabinoid receptor 1): 8.56 | pKi (Cannabinoid receptor 2): 8.60 | ED50 (Mus musculus [3]): 0.2 µmol/kg | ED50 (Mus musculus [4]): 0.2 µmol/kg

CCCCCCC(C)(C)c1ccc(OCC/C=C\C/C=C\CCCC(=O)N[C@H](C)CO)cc1
Activity (Mus musculus [5]): 13.4% | pKi (Cannabinoid receptor 1): 6.71 | pKi (Cannabinoid receptor 2): 7.11 | Activity (Mus musculus [6]): -0.5 °C | Activity (Mus musculus [7]): 30.7% | Activity (Mus musculus [8]): 44.9%

CCCCCCC(C)(C)c1cccc(OCC/C=C\C/C=C\CCCC(=O)N[C@H](C)CO)c1
ED50 (Mus musculus [1]): 7.8 µmol/kg | ED50 (Mus musculus [2]): 9.66 µmol/kg | pKi (Cannabinoid receptor 1): 8.07 | pKi (Cannabinoid receptor 2): 7.67 | ED50 (Mus musculus [3]): 3.73 µmol/kg | ED50 (Mus musculus [4]): 8.45 µmol/kg

C[C@H](CO)NC(=O)CCC/C=C\C/C=C\CCOc1cccc(C(C)(C)CCCCBr)c1
ED50 (Mus musculus [1]): 2.1 µmol/kg | ED50 (Mus musculus [2]): 1.4 µmol/kg | pKi (Cannabinoid receptor 1): 8.05 | pKi (Cannabinoid receptor 2): 8.13 | ED50 (Mus musculus [3]): 0.7 µmol/kg | ED50 (Mus musculus [4]): 0.8 µmol/kg

CCCCCCC(C)(C)c1cccc(OCC/C=C\C/C=C\C/C=C\CCCC(=O)N[C@H](C)CO)c1
Activity (Mus musculus [5]): 22% | pKi (Cannabinoid receptor 1): 6.88 | pKi (Cannabinoid receptor 2): 6.72 | Activity (Mus musculus [6]): -0.9 °C | Activity (Mus musculus [7]): 61% | Activity (Mus musculus [8]): 55%

CCCCCCC(C)(C)c1ccccc1/C=C\C/C=C\C/C=C\CCCC(=O)N[C@H](C)CO
ED50 (Mus musculus [2]): 27.7 µmol/kg | pKi (Cannabinoid receptor 1): 7.06 | pKi (Cannabinoid receptor 2): 6.59 | ED50 (Mus musculus [3]): 25.7 µmol/kg | Activity (Mus musculus [6]): -0.87 °C | Activity (Mus musculus [7]): 50%

C[C@H](CO)NC(=O)CCC/C=C\C/C=C\CCOc1cccc(C(C)(C)CCCCO)c1
ED50 (Mus musculus [1]): 2.8 µmol/kg | ED50 (Mus musculus [2]): 0.7 µmol/kg | pKi (Cannabinoid receptor 1): 7.10 | pKi (Cannabinoid receptor 2): 7.96 | ED50 (Mus musculus [3]): 1.1 µmol/kg | ED50 (Mus musculus [4]): 0.6 µmol/kg
